Calls of active or inactive are those of the source. The calls are words filed in the database; no cut-off is given here.
How the values were obtained:
HCT-116 [1] = assay: Antiproliferative activity against human HCT116 cells after 72 hrs by MTT assay; format: functional; conditions: HCT-116, 72 h
Procedure, shortened: (§1)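 HCT-116 and MCF-7 cells kept in RPMI-1640 plus 10% FBS. Cells exposed to compound for 72 h and read by MTT. GI50 obtained by non-linear regression.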

MCF7 = assay: Antiproliferative activity against human MCF7 cells after 72 hrs by MTT assay; format: functional; conditions: MCF7, 72 h; procedure, shortened: as §1
[2] = target: Cyclin-dependent kinase 7/ cyclin H (Homo sapiens, UniProt P50613); assay: Inhibition of CDK7/cyclin-H by radiometric assay; format: protein-complex assay
Sequence of Cyclin-dependent kinase 7/ cyclin H (P51946 whole entry): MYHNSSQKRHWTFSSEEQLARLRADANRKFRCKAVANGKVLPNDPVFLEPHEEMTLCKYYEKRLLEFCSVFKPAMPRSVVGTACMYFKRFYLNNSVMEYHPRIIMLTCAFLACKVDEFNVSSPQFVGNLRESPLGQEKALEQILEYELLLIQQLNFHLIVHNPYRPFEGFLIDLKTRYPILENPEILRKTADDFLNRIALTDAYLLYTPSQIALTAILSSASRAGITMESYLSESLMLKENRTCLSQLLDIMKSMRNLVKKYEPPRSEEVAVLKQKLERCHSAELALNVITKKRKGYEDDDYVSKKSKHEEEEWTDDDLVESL
Sequence of Cyclin-dependent kinase 7/ cyclin H (P50613 whole entry): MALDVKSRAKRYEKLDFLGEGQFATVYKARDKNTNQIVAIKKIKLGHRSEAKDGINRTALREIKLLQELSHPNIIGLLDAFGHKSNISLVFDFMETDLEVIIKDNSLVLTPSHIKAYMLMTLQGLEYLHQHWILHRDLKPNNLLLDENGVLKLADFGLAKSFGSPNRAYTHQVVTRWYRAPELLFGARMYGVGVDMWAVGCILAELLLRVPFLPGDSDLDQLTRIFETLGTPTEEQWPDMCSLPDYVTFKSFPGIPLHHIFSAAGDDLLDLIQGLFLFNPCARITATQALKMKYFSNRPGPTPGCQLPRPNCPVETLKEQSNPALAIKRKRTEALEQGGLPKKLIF
Procedure, shortened: (§2)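 Radiometric kinase assay run as an outsourced profiling service. IC50 taken from 10-point dose-response curves. Apparent Ki calculated from IC50 and the kinase-specific Km(ATP). Data are means of two replicates.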

[3] = target: Cyclin-dependent kinase 1/cyclin B1 (Homo sapiens, UniProt P06493); assay: Inhibition of CDK1/cyclin B by radiometric assay; format: protein-complex assay; procedure, shortened: as §2
Sequence of Cyclin-dependent kinase 1/cyclin B1 (P06493 whole entry): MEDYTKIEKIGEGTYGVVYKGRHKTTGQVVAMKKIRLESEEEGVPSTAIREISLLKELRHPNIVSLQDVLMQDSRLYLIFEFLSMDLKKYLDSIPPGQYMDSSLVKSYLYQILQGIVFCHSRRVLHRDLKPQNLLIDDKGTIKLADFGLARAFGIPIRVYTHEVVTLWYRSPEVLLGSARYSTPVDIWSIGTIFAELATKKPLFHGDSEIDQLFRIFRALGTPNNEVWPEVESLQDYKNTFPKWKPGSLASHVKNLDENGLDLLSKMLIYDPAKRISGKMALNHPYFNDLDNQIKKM
Sequence of Cyclin-dependent kinase 1/cyclin B1 (P14635 whole entry, further chain): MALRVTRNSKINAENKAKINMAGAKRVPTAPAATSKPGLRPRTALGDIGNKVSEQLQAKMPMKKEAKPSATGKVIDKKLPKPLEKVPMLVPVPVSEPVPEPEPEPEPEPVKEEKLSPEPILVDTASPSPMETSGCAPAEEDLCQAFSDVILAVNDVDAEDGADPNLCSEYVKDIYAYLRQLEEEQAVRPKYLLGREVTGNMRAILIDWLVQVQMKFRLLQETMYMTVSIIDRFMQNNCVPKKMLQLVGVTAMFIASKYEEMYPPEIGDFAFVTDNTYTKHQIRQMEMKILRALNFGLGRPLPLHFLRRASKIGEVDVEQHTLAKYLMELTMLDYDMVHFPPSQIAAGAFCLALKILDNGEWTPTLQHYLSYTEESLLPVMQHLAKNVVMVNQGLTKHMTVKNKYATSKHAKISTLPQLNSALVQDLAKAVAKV

CDK9/cyclin T1 = CDK9/cyclin T1 (Homo sapiens, UniProt P50750); assay: Inhibition of CDK9/cyclin-T1 by radiometric assay; format: protein-complex assay; procedure, shortened: as §2
Sequence of CDK9/cyclin T1 (O60563 whole entry): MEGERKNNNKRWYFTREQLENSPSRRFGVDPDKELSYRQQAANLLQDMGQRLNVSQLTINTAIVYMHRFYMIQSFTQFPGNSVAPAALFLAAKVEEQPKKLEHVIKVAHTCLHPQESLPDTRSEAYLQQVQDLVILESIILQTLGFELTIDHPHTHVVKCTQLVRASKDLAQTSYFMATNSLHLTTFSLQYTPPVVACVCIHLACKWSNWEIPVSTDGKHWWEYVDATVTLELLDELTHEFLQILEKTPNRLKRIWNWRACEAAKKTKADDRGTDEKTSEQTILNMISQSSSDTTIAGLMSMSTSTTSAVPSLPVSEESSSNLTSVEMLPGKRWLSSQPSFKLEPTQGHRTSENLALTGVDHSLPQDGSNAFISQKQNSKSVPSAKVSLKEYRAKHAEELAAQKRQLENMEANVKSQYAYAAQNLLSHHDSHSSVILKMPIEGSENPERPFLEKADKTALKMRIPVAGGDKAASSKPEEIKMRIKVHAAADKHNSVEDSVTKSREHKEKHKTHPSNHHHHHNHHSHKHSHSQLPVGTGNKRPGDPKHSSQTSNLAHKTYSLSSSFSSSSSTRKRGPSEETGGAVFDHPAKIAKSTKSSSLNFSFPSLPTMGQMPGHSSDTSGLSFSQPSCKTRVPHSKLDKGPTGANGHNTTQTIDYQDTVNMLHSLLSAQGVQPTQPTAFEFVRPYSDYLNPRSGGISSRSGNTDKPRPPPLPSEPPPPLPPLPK
Sequence of CDK9/cyclin T1 (P50750 whole entry): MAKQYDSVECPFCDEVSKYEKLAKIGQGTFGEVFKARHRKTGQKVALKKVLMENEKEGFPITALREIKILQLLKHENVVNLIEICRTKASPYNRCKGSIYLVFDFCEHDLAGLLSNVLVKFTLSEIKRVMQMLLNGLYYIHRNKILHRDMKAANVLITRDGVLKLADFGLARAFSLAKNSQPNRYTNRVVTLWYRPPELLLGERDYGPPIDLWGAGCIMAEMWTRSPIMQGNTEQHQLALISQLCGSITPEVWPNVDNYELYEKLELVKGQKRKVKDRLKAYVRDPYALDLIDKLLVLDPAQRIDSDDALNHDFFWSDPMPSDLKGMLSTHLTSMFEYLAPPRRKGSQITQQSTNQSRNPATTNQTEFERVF

HCT-116 [4] = assay: Cell cycle arrest in human HCT116 cells assessed as accumulation at pre-G1 phase at 10 times GI50 after 24 hrs by propidium iodide staining based flow cytometry; format: functional
Procedure, shortened: (§3)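 HCT-116 cells treated for 24 h at GI50, 5 × GI50 or 10 × GI50 multiples. Cells fixed and stained with propidium iodide, then DNA content read by flow cytometry. Pre-G1 fraction taken as the dead-cell population.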

HCT-116 [5] = assay: Induction of apoptosis in human HCT116 cells assessed as down-regulation of Mcl-1 level at 5 to 50 uM after 24 hrs Western blot analysis; format: functional, cell-based
Procedure, shortened: (§4)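 HCT-116 cells cultured with 5, 25 or 50 µM for 24 h. Lysates analysed by western blot, with β-actin as internal control.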

HCT-116 [6] = assay: Induction of apoptosis in human HCT116 cells assessed as increase of caspase-3/7 activity at 5 to 10 times GI50 after 24 hrs; format: functional, cell-based
HCT-116 [7] = assay: Cell cycle arrest in human HCT116 cells at 5 times GI50 after 24 hrs by propidium iodide staining based flow cytometry; format: functional; procedure, shortened: as §3
HCT-116 [8] = assay: Induction of apoptosis in human HCT116 cells assessed as induction of PARP cleavage at 5 to 50 uM after 24 hrs Western blot analysis; format: functional, cell-based; procedure, shortened: as §4
[9] = target: Cyclin-dependent kinase 7/ cyclin H (Homo sapiens) (UniProt P51946+P50613); assay: Inhibition of CDK7/cyclin-H in human HCT116 cells assessed as RNAPII CTD phosphorylation at Ser-5 at 5 to 50 uM after 24 hrs by Western blotting analysis; format: cell-based; conditions: HCT-116; procedure, shortened: as §4
HCT-116 [10] = assay: Cell cycle arrest in human HCT116 cells at GI50 after 24 hrs by propidium iodide staining based flow cytometry; format: functional; procedure, shortened: as §3
HCT-116 [11] = assay: Induction of apoptosis in human HCT116 cells assessed as increase of caspase-3/7 activity at GI50 after 24 hrs; format: functional, cell-based
[12] = target: CDK9/cyclin T1 (Homo sapiens) (UniProt O60563+P50750); assay: Inhibition of CDK9/cyclin-T1 in human HCT116 cells assessed as RNAPII CTD phosphorylation at Ser-2 at 5 to 50 uM after 24 hrs by Western blotting analysis; format: cell-based; conditions: HCT-116; procedure, shortened: as §4
[13] = Selectivity ratio of Ki for CDK1/cyclin B to Ki for CDK9/cyclin-T1
Procedure, shortened: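 Ratio of apparent Ki values for CDK1/cyclin B and CDK9/cyclin-T1. Each Ki comes from a radiometric assay, converted from 10-point-curve IC50 using Km(ATP), mean of two replicates.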

In the case of `CCn1nc(-c2ccnc(Nc3ccc(O)cc3)n2)c2ccccc21`, the GI50 (HCT-116 [1]) is reported as 5.29 µM and the GI50 (MCF7) is reported as 5.78 µM.

`Cc1ccc(Nc2nc3ncccc3n2Cc2ccccc2)cc1[N+](=O)[O-]` showed a GI50 (HCT-116 [1]) of 40.4 µM and a GI50 (MCF7) of 27.8 µM.

For `CCn1nc(-c2ccnc(Nc3ccc([N+](=O)[O-])cc3)n2)c2ccccc21`, the GI50 (HCT-116 [1]) was 4.06 µM and the GI50 (MCF7) was 24 µM.

Compound `Cc1cccc(Nc2nccc(-c3nn(C)c4ccccc34)n2)c1` has a GI50 (HCT-116 [1]) of 9.42 µM and a GI50 (MCF7) of 9.15 µM.

With `Cn1nc(-c2ccnc(Nc3cccc([N+](=O)[O-])c3)n2)c2ccccc21` the GI50 (HCT-116 [1]) was 0.49 µM and the GI50 (MCF7) was 0.58 µM.

`CCc1nn(-c2ccnc(Nc3ccc(S(N)(=O)=O)cc3)n2)c2ncccc12` gave a GI50 (HCT-116 [1]) of 6.34 µM and a GI50 (MCF7) of 0.88 µM.

`CCCn1nc(-c2ccnc(Nc3cccc(S(N)(=O)=O)c3)n2)c2ccccc21` gave a Ki [2] of over 5 µM, a GI50 (HCT-116 [1]) of 7.95 µM and a Ki [3] of 0.945 µM. The GI50 (MCF7) was 4.26 µM and the Ki (CDK9/cyclin T1) was 0.285 µM.

Work on `Oc1ccc(Nc2nc3ncccc3n2Cc2ccccc2)cc1` yielded a GI50 (HCT-116 [1]) of 72.6 µM and a GI50 (MCF7) of 52.5 µM.

With `O=[N+]([O-])c1cccc(Nc2nc3ncccc3n2Cc2ccccc2)c1` the GI50 (HCT-116 [1]) was 41.7 µM and the GI50 (MCF7) was 24.2 µM.

Work on `Cn1nc(-c2ccnc(Nc3ccc([N+](=O)[O-])cc3)n2)c2ccccc21` yielded a GI50 (HCT-116 [1]) of 8.22 µM and a GI50 (MCF7) of 11.8 µM.

For `Cn1nc(-c2ccnc(Nc3cccc(O)c3)n2)c2ccccc21`, the GI50 (HCT-116 [1]) was 17.2 µM and the GI50 (MCF7) was 28.2 µM.

For `NS(=O)(=O)c1ccc(Nc2nccc(-n3ncc4ccccc43)n2)cc1`, the Ki [2] was 0.328 µM, the GI50 (HCT-116 [1]) was 0.59 µM and the Ki [3] was 0.028 µM. The GI50 (MCF7) was 1.87 µM and the Ki (CDK9/cyclin T1) was 0.091 µM.

With `Cn1nc(-c2ccnc(Nc3cccc(S(N)(=O)=O)c3)n2)c2ccccc21` the Ki [2] was over 5 µM, the GI50 (HCT-116 [1]) was 1.98 µM and the Ki [3] was 0.061 µM. It also gave a GI50 (MCF7) of 2.27 µM and a Ki (CDK9/cyclin T1) of 0.098 µM.

For `Cn1nc(-c2ccnc(Nc3ccc(Cl)cc3)n2)c2ccccc21`, the GI50 (HCT-116 [1]) was 8.73 µM and the GI50 (MCF7) was 7.83 µM.

For `c1ccc(Cn2c(Nc3ccccc3)nc3cccnc32)cc1`, the GI50 (HCT-116 [1]) was 60.2 µM and the GI50 (MCF7) was 51.8 µM.

`NS(=O)(=O)c1ccc(Nc2nccc(-n3ncc4cccnc43)n2)cc1` showed a GI50 (HCT-116 [1]) of 8.04 µM and a GI50 (MCF7) of 7.02 µM.

`NS(=O)(=O)c1cccc(Nc2nccc(-n3ncc4cccnc43)n2)c1` showed a GI50 (HCT-116 [1]) of 14.6 µM and a GI50 (MCF7) of 6.93 µM.

`Brc1cccc(Nc2nc3ncccc3n2Cc2ccccc2)c1` gave a GI50 (HCT-116 [1]) of 77.7 µM and a GI50 (MCF7) of 78.7 µM.

For `COc1ccc(Nc2nc3ncccc3n2Cc2ccccc2)cc1`, the GI50 (HCT-116 [1]) was 87.3 µM and the GI50 (MCF7) was 59.1 µM.

Work on `CCCn1nc(-c2ccnc(Nc3ccc(O)cc3)n2)c2ccccc21` yielded a GI50 (HCT-116 [1]) of 5.45 µM and a GI50 (MCF7) of 3.34 µM.

With `NS(=O)(=O)c1cccc(Nc2nccc(-n3ncc4ccccc43)n2)c1` the Ki [2] was over 5 µM, the Activity (HCT-116 [4]) was “Active” and the Activity (HCT-116 [5]) was “Active”. The Activity (HCT-116 [6]) was “Active”, the GI50 (HCT-116 [1]) was 0.75 µM and the Activity (HCT-116 [7]) was “inactive”. For the same compound, the Ki [3] was 0.053 µM, the Activity (HCT-116 [8]) was “Active” and the inhibition [9] was “inactive”. The GI50 (MCF7) was 5.56 µM, the Activity (HCT-116 [10]) was “inactive” and the Ki (CDK9/cyclin T1) was 0.017 µM. For the same compound, the Activity (HCT-116 [11]) was “Active” and the inhibition [12] was “Active”.

`NS(=O)(=O)c1ccc(Nc2nccc(-c3nn(Cc4cccnc4)c4ccccc34)n2)cc1` showed a Ki [2] of over 5 µM, a GI50 (HCT-116 [1]) of 5.13 µM and a Ki [3] of 0.287 µM. For the same compound, the GI50 (MCF7) was 2.63 µM and the Ki (CDK9/cyclin T1) was 0.207 µM.

Compound `Cc1ccc(Nc2nccc(-c3nn(C)c4ccccc34)n2)cc1` has a GI50 (HCT-116 [1]) of 8.64 µM and a GI50 (MCF7) of 6.1 µM.

`Cc1nn(-c2ccnc(Nc3cccc(S(N)(=O)=O)c3)n2)c2ncccc12` gave a GI50 (HCT-116 [1]) of 24.8 µM and a GI50 (MCF7) of 19.9 µM.

For `CCn1nc(-c2ccnc(Nc3ccc(S(N)(=O)=O)cc3)n2)c2ccccc21`, the Ki [2] was over 5 µM, the GI50 (HCT-116 [1]) was 2.05 µM and the Ki [3] was 0.055 µM. For the same compound, the GI50 (MCF7) was 2.28 µM and the Ki (CDK9/cyclin T1) was 0.253 µM.

For `Cn1nc(-c2ccnc(Nc3ccc(S(N)(=O)=O)cc3)n2)c2ccccc21`, the Ki [2] was over 5 µM, the GI50 (HCT-116 [1]) was 2.28 µM and the Ki [3] was 0.096 µM. It also gave a GI50 (MCF7) of 0.94 µM and a Ki (CDK9/cyclin T1) of 0.14 µM.

With `Cn1nc(-c2ccnc(Nc3cccc(Cl)c3)n2)c2ccccc21` the GI50 (HCT-116 [1]) was 6.4 µM and the GI50 (MCF7) was 5.97 µM.

`Clc1ccc(Nc2nc3ncccc3n2Cc2ccccc2)cc1` gave a GI50 (HCT-116 [1]) of 59.5 µM and a GI50 (MCF7) of 48 µM.

`CCn1nc(-c2ccnc(Nc3cccc([N+](=O)[O-])c3)n2)c2ccccc21` gave a GI50 (HCT-116 [1]) of 2.82 µM and a GI50 (MCF7) of 2.31 µM.

With `CCn1nc(-c2ccnc(Nc3cccc(O)c3)n2)c2ccccc21` the GI50 (HCT-116 [1]) was 36.6 µM and the GI50 (MCF7) was 33.5 µM.

`CCn1nc(-c2ccnc(Nc3cccc(S(N)(=O)=O)c3)n2)c2ccccc21` showed a Ki [2] of over 5 µM, a GI50 (HCT-116 [1]) of 9.01 µM and a Ki [3] of 0.471 µM. It also gave a GI50 (MCF7) of 7.26 µM and a Ki (CDK9/cyclin T1) of 0.154 µM.

With `NS(=O)(=O)c1cccc(Nc2nccc(-c3nn(Cc4cccnc4)c4ccccc34)n2)c1` the Ki [2] was over 5 µM, the Ratio Ki [13] was 14 and the GI50 (HCT-116 [1]) was 8.28 µM. The Ki [3] was 4.53 µM, the GI50 (MCF7) was 5.27 µM and the Ki (CDK9/cyclin T1) was 0.314 µM.

With `Cn1nc(-c2ccnc(Nc3ccc(O)cc3)n2)c2ccccc21` the GI50 (HCT-116 [1]) was 8.43 µM and the GI50 (MCF7) was 8.91 µM.

`CCCn1nc(-c2ccnc(Nc3ccc(S(N)(=O)=O)cc3)n2)c2ccccc21` showed a Ki [2] of over 5 µM, a GI50 (HCT-116 [1]) of 6.74 µM and a Ki [3] of 0.127 µM. It also gave a GI50 (MCF7) of 0.59 µM and a Ki (CDK9/cyclin T1) of 0.176 µM.

`Clc1cccc(Nc2nc3ncccc3n2Cc2ccccc2)c1` showed a GI50 (HCT-116 [1]) of 36.3 µM and a GI50 (MCF7) of 43.5 µM.

Work on `Cc1nn(-c2ccnc(Nc3ccc(S(N)(=O)=O)cc3)n2)c2ncccc12` yielded a GI50 (HCT-116 [1]) of 8.84 µM and a GI50 (MCF7) of 8.64 µM.

With `c1ccc(Cn2c(Nc3ccccc3)nc3ncccc32)cc1` the GI50 (HCT-116 [1]) was 64.7 µM and the GI50 (MCF7) was 52.5 µM.

`CCc1nn(-c2ccnc(Nc3cccc(S(N)(=O)=O)c3)n2)c2ncccc12` gave a GI50 (HCT-116 [1]) of 65.1 µM and a GI50 (MCF7) of 73.2 µM.

Source: ChEMBL document CHEMBL2086300, “Synthesis and biological evaluation of imidazo[4,5-b]pyridine and 4-heteroaryl-pyrimidine derivatives as anti-cancer agents” (Eur J Med Chem, 2012)
